Assay results published in ChEMBL document CHEMBL1150381, “Effects of amide constituents from pepper on adipogenesis in 3T3-L1 cells” (Bioorg Med Chem Lett, 2008).
Calls of active or inactive are those of the source. The rule behind the calls is not given here.

Columns and labels:
3T3-L1 [1] = experiment: Antidiabetic activity in mouse 3T3L1 cells assessed as enhancement of triglyceride accumulation at 30 uM; type: functional
Outline: (§1)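 3T3-L1 cells (5.0 × 10^4/well) in DMEM + 10% FCS; after 24 h differentiated 72 h in high-glucose DMEM/10% FCS with 1 µM dexamethasone, 0.5 mM IBMX, 5 µg/mL insulin, then maintenance medium (10% FCS, 5 µg/mL insulin) 4 days. Compound in DMSO (final 0.1%) in both media. Day 8: cells sonicated in water, triglyceride measured by enzymatic kit; means ± SEM, n = 4.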

3T3-L1 [2] = experiment: Antidiabetic activity in mouse 3T3L1 cells assessed as enhancement of triglyceride accumulation at 1 uM; type: functional; outline: as §1
3T3-L1 [3] = experiment: Antidiabetic activity in mouse 3T3L1 cells assessed as enhancement of triglyceride accumulation at 3 uM; type: functional; outline: as §1
3T3-L1 [4] = experiment: Antidiabetic activity in mouse 3T3L1 cells assessed as enhancement of triglyceride accumulation at 10 uM; type: functional; outline: as §1
3T3-L1 [5] = experiment: Cytotoxicity against mouse 3T3L1 cells at 30 uM; type: cell-based; details: 3t3-l1, 30 µM
Outline: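 Cells differentiated and treated through day 8 as in triglyceride assay; cytotoxicity at 30 µM judged by cell detachment from culture plate surface.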

3T3-L1 [6] = experiment: Increase in IRS1 mRNA expression in mouse 3T3L1 cells at 30 uM after 4 days by RT-PCR; type: functional, cell-based
Outline: (§2)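 3T3-L1 cells (1.0 × 10^6/well) in DMEM + 10% FCS, differentiated with compound; control 0.1% DMSO; mRNA levels of adiponectin, PPARγ2, GLUT4, IRS-1 assessed; means ± SEM, n = 3.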

3T3-L1 [7] = experiment: Induction of adiponectin release to medium in mouse 3T3L1 cells at 10 uM by ELISA; type: functional, cell-based
Outline: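 3T3-L1 cells (5.0 × 10^4/well) differentiated, then maintenance medium 4 days; compound in DMSO (final 0.1%) present in media; on day 8 adiponectin in culture medium quantified by ELISA.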

3T3-L1 [8] = experiment: Increase in PPARgamma2 mRNA expression in mouse 3T3L1 cells after 4 days by RT-PCR; type: functional, cell-based; outline: as §2
3T3-L1 [9] = experiment: Increase in 2-deoxyglucose uptake in mouse 3T3L1 cells by liquid scintillation counter; type: functional, cell-based
Outline: (§3)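 Cells differentiated as for triglyceride assay with compound in DMSO (final 0.1%) in differentiation and maintenance media. Day 8: serum-free 4 h, KRP buffer wash, 20 min with 100 nM insulin, then 0.1 mM 2-deoxyglucose plus [3H]2-deoxyglucose (1 µCi/mL) 10 min at 37 °C. Lysed in 1 M NaOH, neutralized, scintillation counted; cytochalasin B (20 µM) nonspecific uptake subtracted.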

3T3-L1 [10] = experiment: Increase in 2-deoxyglucose uptake in mouse 3T3L1 cells at 3 uM by liquid scintillation counter; type: functional, cell-based; outline: as §3
3T3-L1 [11] = experiment: Increase in adiponectin mRNA expression in mouse 3T3L1 cells at 10 uM after 4 days by RT-PCR; type: functional, cell-based; outline: as §2
3T3-L1 [12] = experiment: Increase in GLUT4 mRNA expression in mouse 3T3L1 cells after 4 days by RT-PCR; type: functional, cell-based; outline: as §2

| SMILES | Activity (3T3-L1 [1]) [%] | Activity (3T3-L1 [2]) [%] | Activity (3T3-L1 [3]) [%] | Activity (3T3-L1 [4]) [%] | Activity (3T3-L1 [5]) [%] | Activity (3T3-L1 [6]) | Activity (3T3-L1 [7]) | Activity (3T3-L1 [8]) | Activity (3T3-L1 [9]) | Activity (3T3-L1 [10]) | Activity (3T3-L1 [11]) | Activity (3T3-L1 [12]) |
| --- | --- | --- | --- | --- | --- | --- | --- | --- | --- | --- | --- | --- |
| CCCCC/C=C\CCCCCCCC/C=C/C=C/C(=O)NCC(C)C | 20.2 | -3 | -7.2 | 7.2 |  |  |  |  |  |  |  |  |
| CCCCCCCCCCCCC/C=C/C=C/C(=O)NCC(C)C | 20.6 | 14.1 | 3.3 | 19.6 |  |  |  |  |  |  |  |  |
| CCCCCCC/C=C/C=C/C(=O)NCC(C)C | 15.3 | 10.1 | 16.3 | 11.1 |  |  |  |  |  |  |  |  |
| O=C(O)/C=C/C=C/CC/C=C/c1ccc2c(c1)OCO2 | -7.3 | -3.9 | 1.5 | 3.9 |  |  |  |  |  |  |  |  |
| CCOC(=O)/C=C/C=C/CC/C=C/c1ccc2c(c1)OCO2 | 8.7 | 2.9 | 2.9 | 1.2 |  |  |  |  |  |  |  |  |
| CC(C)CNC(=O)/C=C/C=C/CCCCCCCC/C=C/c1ccc2c(c1)OCO2 [BRACHYSTAMIDE B] | 13.7 | 11.1 | 18.5 | 16.8 |  |  |  |  |  |  |  |  |
| O=C(/C=C/C=C/CC/C=C/c1ccc2c(c1)OCO2)N1CCCCC1 [DEHYDROPIPERNOLINE] |  | 0.5 | 1.8 | 1.5 | -19.9 |  |  |  |  |  |  |  |
| CC(C)CNC(=O)/C=C/C=C/CCCCCC/C=C/c1ccc2c(c1)OCO2 [GUINEENSINE] | 2 | 1.5 | 9.7 | 0.8 |  |  |  |  |  |  |  |  |
| COC(=O)/C=C/C=C/c1ccc2c(c1)OCO2 [METHYL PIPERATE] | 17.1 | 5.2 | 17.8 | 25.2 |  |  |  |  |  |  |  |  |
| CCCCC/C=C/C=C/C(=O)NCC(C)C [PELLITORIN] | 6.2 | 4.4 | 18.2 | 10 |  |  |  |  |  |  |  |  |
| O=C(/C=C/CCc1ccc2c(c1)OCO2)N1CCCCC1 [PIPERANINE] | 8.3 | 20.4 | 19.1 | 13.1 |  |  |  |  |  |  |  |  |
| O=C(/C=C/CCCCCC/C=C/c1ccc2c(c1)OCO2)N1CCCCC1 [PIPERCHABAMIDE B] |  | -14.1 | -2.2 | -3.5 | -30.3 |  |  |  |  |  |  |  |
| O=C(/C=C/C=C/CCCCCC/C=C/c1ccc2c(c1)OCO2)N1CCCCC1 [PIPERCHABAMIDE C] | -11 | 9.4 | 17.6 | -10.2 |  |  |  |  |  |  |  |  |
| CC(C)CNC(=O)/C=C/CCCCCC/C=C/c1ccc2c(c1)OCO2 [PIPERCHABAMIDE D] | 4.7 | 1.7 | 8 | 8.5 |  |  |  |  |  |  |  |  |
| O=C(/C=C/C=C/c1ccc2c(c1)OCO2)N1CCCCC1 [PIPERINE] | -1.2 | -1.2 | -3.9 | -14.2 |  |  |  |  |  |  |  |  |
| CC(C)CNC(=O)/C=C/C=C/c1ccc2c(c1)OCO2 [PIPERLONGUMININE] | 20.4 | 19.5 | 28.1 | 31.8 |  |  |  |  |  |  |  |  |
| O=C(/C=C/CCCC/C=C/c1ccc2c(c1)OCO2)N1CCCCC1 [PIPERNONALINE] |  | 1 | 5.4 | 10.5 | -61.2 |  |  |  |  |  |  |  |
| O=C(CCCCCC/C=C/c1ccc2c(c1)OCO2)N1CCCCC1 [PIPERROLEIN B] | 9.4 | -2.8 | 30.3 | 20.9 |  |  |  |  |  |  |  |  |
| O=C(/C=C/C=C/CCCC/C=C/c1ccc2c(c1)OCO2)N1CCCCC1 [PIPERUNDECALIDIENE] |  | -13 | -7.3 | 7.3 | -60.8 |  |  |  |  |  |  |  |
| CC(C)CNC(=O)/C=C/C=C/CC/C=C/c1ccc2c(c1)OCO2 [RETROFRACTAMIDE A] | 33.3 | 25.1 | 27.3 | 27.8 |  | Active | Active | Active | Dose-dependent effect | Active | Active | Active |
| CC(C)CNC(=O)/C=C/C=C/CCCC/C=C/c1ccc2c(c1)OCO2 [RETROFRACTAMIDE B] | 27.6 | 18.8 | 29.9 | 28.4 |  |  |  |  |  |  |  |  |
| CC(C)CNC(=O)/C=C/CCCC/C=C/c1ccc2c(c1)OCO2 [RETROFRACTAMIDE C] | 15.4 | 9.7 | 15 | 22.2 |  |  |  |  |  |  |  |  |
| Cc1c(C)c2c(c(C)c1O)CCC(C)(COc1ccc(CC3SC(=O)NC3=O)cc1)O2 (centres undefined) [TROGLITAZONE] |  | 33.8 | 40.5 | 39.6 |  |  |  |  |  | Active |  |  |
